Values joined by “and” are separate entries in the source; they are usually repeats but may differ in a detail not shown here. Identical values can stand only once.
Test system: Fibroblast
Assay: Multiplex assay against human fibroblast
Format: toxicity, cell-based
Method in brief: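 With compound added, live cells were imaged on a CQ1 microscope at 37°C and 5% CO2; staining with Hoechst33342, BioTracker Green Microtubule Cytoskeleton Dye, MitoTracker Red and Annexin V Alexa Fluor 680 had been done at seeding. The CellPathfinder machine-learning gating scheme split cells into Hoechst high-intensity objects or normal cells, normal cells into healthy, pyknosed or fragmented nuclei, and pyknosed cells into mitotic or apoptotic. The tubulin, mitochondrial-mass and membrane-permeability phenotypes are per cents of healthy-nucleus cells.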

[1] = 12 h, 1 µM, compound concentration 1 uM
[2] = 12 h, 10 µM, compound concentration 10 uM
[3] = 24 h, 1 µM, compound concentration 1 uM
[4] = 24 h, 10 µM, compound concentration 10 uM
[5] = 48 h, 1 µM, compound concentration 1 uM
[6] = 48 h, 10 µM, compound concentration 10 uM

## CC[C@@H](C)Nc1nc(C)nc2c(-c3ccc(OC)nc3C)c(C)nn12 [PEXACERFONT]
[1]
  Population Apoptotic (%): 40% and 25%
  Population Fragmented Nuclei (%): 12% and 32%
  Population Healthy Nuclei (%): 66% and 44%
  Population Hoechst High Intensity Objects (%): 1% and 2%
  Population Mitochondria Different-Phenotype (%): 4%
  Population Mitotic Cells (%): 60% and 75%
  Population Normal (%): 98% and 97%
  Population Pyknosed Nuclei (%): 20% and 24%
  Population Tubulin-Different-Phenotype (%): 35% and 65%
  Total Cell Count: 147 and 103
[2]
  Population Apoptotic (%): 43% and 38%
  Population Fragmented Nuclei (%): 15% and 21%
  Population Healthy Nuclei (%): 55% and 40%
  Population Hoechst High Intensity Objects (%): 2% and 8%
  Population Membrane Permeable-Phenotype (%): 0% and 7%
  Population Mitochondria Different-Phenotype (%): 19% and 9%
  Population Mitotic Cells (%): 56% and 61%
  Population Normal (%): 97% and 91%
  Population Pyknosed Nuclei (%): 29% and 38%
  Population Tubulin-Different-Phenotype (%): 62% and 68%
  Total Cell Count: 143 and 147
[3]
  Population Apoptotic (%): 52% and 47%
  Population Fragmented Nuclei (%): 16% and 35%
  Population Healthy Nuclei (%): 70% and 42%
  Population Hoechst High Intensity Objects (%): 1% and 3%
  Population Membrane Permeable-Phenotype (%): 0% and 20%
  Population Mitochondria Different-Phenotype (%): 3% and 2%
  Population Mitotic Cells (%): 47% and 52%
  Population Normal (%): 98% and 96%
  Population Pyknosed Nuclei (%): 13% and 22%
  Population Tubulin-Different-Phenotype (%): 38% and 61%
  Total Cell Count: 157 and 108
[4]
  Population Apoptotic (%): 37% and 38%
  Population Fragmented Nuclei (%): 16% and 18%
  Population Healthy Nuclei (%): 56% and 47%
  Population Hoechst High Intensity Objects (%): 1% and 7%
  Population Mitochondria Different-Phenotype (%): 10% and 6%
  Population Mitotic Cells (%): 62% and 61%
  Population Normal (%): 98% and 92%
  Population Pyknosed Nuclei (%): 27% and 33%
  Population Tubulin-Different-Phenotype (%): 68% and 76%
  Total Cell Count: 139 and 143
[5]
  Population Apoptotic (%): 54% and 25%
  Population Fragmented Nuclei (%): 15% and 40%
  Population Healthy Nuclei (%): 69% and 45%
  Population Hoechst High Intensity Objects (%): 8% and 1%
  Population Mitochondria Different-Phenotype (%): 0% and 4%
  Population Mitotic Cells (%): 45% and 75%
  Population Normal (%): 91% and 98%
  Population Pyknosed Nuclei (%): 15% and 14%
  Population Tubulin-Different-Phenotype (%): 30% and 52%
  Total Cell Count: 160 and 113
[6]
  Population Apoptotic (%): 87% and 52%
  Population Fragmented Nuclei (%): 23% and 32%
  Population Healthy Nuclei (%): 53% and 50%
  Population Hoechst High Intensity Objects (%): 3% and 4%
  Population Membrane Permeable-Phenotype (%): 0% and 12%
  Population Mitochondria Different-Phenotype (%): 14% and 9%
  Population Normal (%): 96% and 95%
  Population Pyknosed Nuclei (%): 22% and 16%
  Population Tubulin-Different-Phenotype (%): 62% and 76%
  Total Cell Count: 144 and 134

## Oc1c(CN2CCN(c3ccccn3)CC2)cc(Cl)c2cccnc12
[1]
  Population Apoptotic (%): 73% and 57%
  Population Fragmented Nuclei (%): 17% and 27%
  Population Healthy Nuclei (%): 68% and 54%
  Population Hoechst High Intensity Objects (%): 4% and 5%
  Population Membrane Permeable-Phenotype (%): 1% and 8%
  Population Mitochondria Different-Phenotype (%): 0% and 6%
  Population Mitotic Cells (%): 26% and 42%
  Population Normal (%): 95% and 94%
  Population Pyknosed Nuclei (%): 14% and 18%
  Population Tubulin-Different-Phenotype (%): 27% and 43%
  Total Cell Count: 168 and 152
[2]
  Population Apoptotic (%): 41% and 33%
  Population Fragmented Nuclei (%): 17% and 25%
  Population Healthy Nuclei (%): 54% and 58%
  Population Hoechst High Intensity Objects (%): 5% and 2%
  Population Membrane Permeable-Phenotype (%): 0% and 2%
  Population Mitochondria Different-Phenotype (%): 25% and 9%
  Population Mitotic Cells (%): 58% and 66%
  Population Normal (%): 94% and 97%
  Population Pyknosed Nuclei (%): 27% and 16%
  Population Tubulin-Different-Phenotype (%): 67% and 62%
  Total Cell Count: 130 and 131
[3]
  Population Apoptotic (%): 50% and 45%
  Population Fragmented Nuclei (%): 19% and 29%
  Population Healthy Nuclei (%): 67% and 56%
  Population Hoechst High Intensity Objects (%): 3% and 5%
  Population Membrane Permeable-Phenotype (%): 0% and 8%
  Population Mitochondria Different-Phenotype (%): 3% and 7%
  Population Mitotic Cells (%): 50% and 55%
  Population Normal (%): 96% and 94%
  Population Pyknosed Nuclei (%): 13%
  Population Tubulin-Different-Phenotype (%): 30% and 47%
  Total Cell Count: 174 and 153
[4]
  Population Apoptotic (%): 89% and 56%
  Population Fragmented Nuclei (%): 26% and 35%
  Population Healthy Nuclei (%): 46% and 41%
  Population Hoechst High Intensity Objects (%): 0% and 2%
  Population Membrane Permeable-Phenotype (%): 1%
  Population Mitochondria Different-Phenotype (%): 15% and 11%
  Population Normal (%): 100% and 97%
  Population Pyknosed Nuclei (%): 27% and 22%
  Population Tubulin-Different-Phenotype (%): 57% and 68%
  Total Cell Count: 139 and 134
[5]
  Population Apoptotic (%): 54% and 70%
  Population Fragmented Nuclei (%): 17% and 25%
  Population Healthy Nuclei (%): 67% and 66%
  Population Hoechst High Intensity Objects (%): 5% and 0%
  Population Membrane Permeable-Phenotype (%): 1% and 4%
  Population Mitochondria Different-Phenotype (%): 1% and 4%
  Population Mitotic Cells (%): 45% and 30%
  Population Normal (%): 94% and 99%
  Population Pyknosed Nuclei (%): 14% and 7%
  Population Tubulin-Different-Phenotype (%): 35% and 37%
  Total Cell Count: 158 and 137
[6]
  Population Apoptotic (%): 85% and 78%
  Population Fragmented Nuclei (%): 31% and 34%
  Population Healthy Nuclei (%): 32% and 41%
  Population Hoechst High Intensity Objects (%): 2%
  Population Membrane Permeable-Phenotype (%): 0% and 1%
  Population Mitochondria Different-Phenotype (%): 9% and 7%
  Population Mitotic Cells (%): 14% and 21%
  Population Normal (%): 97%
  Population Pyknosed Nuclei (%): 35% and 24%
  Population Tubulin-Different-Phenotype (%): 38% and 65%
  Total Cell Count: 137

From ChEMBL document CHEMBL5724801, “EUbOPEN Chemogenomics Library - Multiplex” (2024)
